hERG rescue: hERG (human) protection from proarrhythmic block | CHO-hERG, FluxOR thallium flux, dofetilide IC70 present | Q12809 | activation (rescue from dofetilide block), less the hit threshold, % at 10 µM | 310,000 compounds, 0.51% hits | AID 1511;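 active = activation above the mean of controls blocked by dofetilide plus 5 SD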;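 note: thallium influx through hERG after potassium depolarization seen as dye fluorescence rise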
Target sequence (Q12809 whole entry, looked up): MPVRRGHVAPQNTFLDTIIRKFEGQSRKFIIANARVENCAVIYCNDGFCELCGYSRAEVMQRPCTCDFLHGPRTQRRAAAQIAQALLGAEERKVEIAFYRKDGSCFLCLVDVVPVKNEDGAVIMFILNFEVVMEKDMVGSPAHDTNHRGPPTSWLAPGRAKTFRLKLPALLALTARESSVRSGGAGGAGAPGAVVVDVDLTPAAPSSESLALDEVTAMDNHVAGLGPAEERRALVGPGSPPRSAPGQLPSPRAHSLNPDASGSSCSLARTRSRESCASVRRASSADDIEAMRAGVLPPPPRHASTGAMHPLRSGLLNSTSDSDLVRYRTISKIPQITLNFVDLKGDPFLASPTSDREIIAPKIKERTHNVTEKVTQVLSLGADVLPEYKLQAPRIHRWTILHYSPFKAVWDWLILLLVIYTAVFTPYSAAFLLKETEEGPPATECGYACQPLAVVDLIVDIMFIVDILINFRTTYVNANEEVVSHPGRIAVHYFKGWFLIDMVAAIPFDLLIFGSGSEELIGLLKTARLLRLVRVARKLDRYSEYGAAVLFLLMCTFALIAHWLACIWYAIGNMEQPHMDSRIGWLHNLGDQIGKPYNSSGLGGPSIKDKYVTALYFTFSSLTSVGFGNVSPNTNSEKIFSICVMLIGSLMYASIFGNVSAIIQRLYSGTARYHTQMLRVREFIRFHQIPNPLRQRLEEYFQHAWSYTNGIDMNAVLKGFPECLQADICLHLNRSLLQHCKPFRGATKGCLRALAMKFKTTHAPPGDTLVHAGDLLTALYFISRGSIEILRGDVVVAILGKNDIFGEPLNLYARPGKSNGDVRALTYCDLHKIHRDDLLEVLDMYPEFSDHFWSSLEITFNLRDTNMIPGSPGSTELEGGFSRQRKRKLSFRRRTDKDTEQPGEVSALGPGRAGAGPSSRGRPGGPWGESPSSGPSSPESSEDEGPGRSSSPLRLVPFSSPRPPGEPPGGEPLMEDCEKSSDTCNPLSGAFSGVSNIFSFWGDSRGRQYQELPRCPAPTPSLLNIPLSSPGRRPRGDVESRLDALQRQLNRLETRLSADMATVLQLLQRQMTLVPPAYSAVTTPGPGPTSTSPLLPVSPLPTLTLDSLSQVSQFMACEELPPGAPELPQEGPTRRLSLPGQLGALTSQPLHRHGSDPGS
KCNK3 block: human KCNK3 channel inhibition, primary screen; O14649; CHO-KCNK3 thallium flux, FluxOR fluorescence; active compounds read low; B-score at 10 µM; 340,000 compounds, 0.84% hits;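 active = B-score under library mean minus 4 SD, starting fluorescence ratio at most library mean plus 5 SD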;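 note: more negative B-score means stronger inhibition of thallium flux through KCNK3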
KCNK9 block: blocks the human KCNK9 two-pore domain potassium channel. Q9NPC2. HEK293 KCNK9, FluxOR thallium flux fluorescence; active compounds read low. B-score at 10 µM. 310,000 compounds, 1.2% hits. AID 488922;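 active = ratio B-score over 3 SD below the library mean, with starting fluorescence within 5 SD of its mean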;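 note: negative B-score means less thallium flux so channel inhibition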
KCC2 mod: modulates chloride dependent transport by human KCC2; Q9H2X9; 190,000 compounds, 2.2% hits; AID 1456; KCC2 cells, thallium flux FluoZin-2 fluorescence; B-score of Tl+ flux slope (higher = more flux/activation; lower = inhibition) at 10 µM;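 active = thallium flux slope and its plate-corrected score both differing from the plate sample mean at a set confidence after two filtering rounds, in either direction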;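 note: slope of fluorescence scaled to starting intensity during 10 to 20 s after thallium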
KCNQ1 inh: blocks the human KCNQ1 potassium channel; P51787; CHO-K1 KCNQ1, FluxOR thallium flux fluorescence; active compounds read high; B-score at 10 µM; 310,000 compounds, 1.3% hits;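 active = compounds whose thallium flux B-score, printed positive for inhibition, exceeds three library SD while starting fluorescence stays within three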;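 note: channel opened by potassium depolarization with thallium stimulus after 20 min compound exposure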
KCNQ1 pot: potentiators or activators of human KCNQ1 potassium channel; CHO-K1 KCNQ1, thallium flux FluxOR fluorescence; active compounds read high; B-score at 10 µM; 310,000 compounds, 0.35% hits; AID 2648;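 active = fluorescence ratio B-score, a plate-corrected score, at least three library SD, with initial intensity B-score within 5 SD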
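Test system: CHO-K1 cells stably expressing KCNQ1 / Medium: assay buffer / Also added: depolarizing K+/Tl+ stimulus, K2SO4 and Tl2SO4 each 12.5 mM in 5x stock / Incubation: 90 min dye loading and 20 min compound exposure, both at room temperature / Signal: thallium influx via FluxOR fluorescence, kinetic imaging / Evaluation: B score of baseline-normalized fluorescence ratio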
KCNQ1 inh valid: human KCNQ1 channel inhibition, validation assay | shares compounds with KCNQ1 inh | KCNQ1 cell line, FluxOR thallium flux fluorescence | inhibition, % at 10 µM | 1,600 compounds, 93% hits | AID 588353;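 active = primary screen active, with duplicate mean exceeding buffer control mean plus 3 SD of buffer wells, cut at about 28% in these data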
CHO KCNQ1 ctr: activity in parental CHO cells lacking KCNQ1. shares compounds with KCNQ1 inh. parental CHO-K1, FluxOR thallium flux fluorescence ratio; active compounds read low; zero means no signal rise above baseline. fluorescence ratio (Tl flux) at 10 µM. 1,600 compounds, 21% hits. AID 588366;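 active = mean of duplicate thallium-flux fluorescence ratios in parental host cells more than 5 SD below the buffer control mean, cut at about 0.38 in these data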;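 note: ratio is peak minus minimum fluorescence divided by baseline fluorescence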
KCNQ1 APC inh: confirmation of human KCNQ1 potassium channel inhibitors by electrophysiology; calls only at 10 µM; 490 compounds, 20% hits; shares compounds with KCNQ1 inh; KCNQ1-CHO cells, automated patch clamp current;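 active = KCNQ1 current drop exceeding 3 SD of negative control wells, seen in both duplicate runs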;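 note: steady state current during a 2 s step from -80 to +40 mV; negative values mean current inhibition and positive values mean potentiation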
KCNQ2 inh: rat KCNQ2 inhibition in KCNQ1 inhibitor specificity screen. inhibition, % at 10 µM. 1,600 compounds, 71% hits. shares compounds with KCNQ1 inh. AID 651746. KCNQ2 cells, FluxOR thallium flux fluorescence;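 active = mean percent inhibition of the KCNQ2 thallium signal more than 5 SD above the buffer-only control wells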;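 note: KCNQ2 expressed in CHO cells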
KCNQ1-KCNE1 inh: human KCNQ1/KCNE1 inhibition in KCNQ1 specificity screen; shares compounds with KCNQ1 inh; KCNQ1/KCNE1 cells, FluxOR thallium flux fluorescence; inhibition, % at 10 µM; 1,600 compounds, 77% hits;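 active = mean percent inhibition of duplicate wells above the buffer-only control mean plus 3 SD of those controls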
Hits are given with their value; . = inactive; / = not tested or not shown; + = active, no number. An excerpt weighted towards active compounds, which were near 4.1% of everything screened.

SMILES | hERG rescue | KCNK3 block | KCNK9 block | KCC2 mod | KCNQ1 inh | KCNQ1 pot | KCNQ1 inh valid | CHO KCNQ1 ctr | KCNQ2 inh | KCNQ1-KCNE1 inh | others
CN(CC(=O)Nc1cccc(F)c1)C(=O)c1cn(-c2ccccc2)nc1-c1cccs1 | . | . | . | / | 8 | . | 79.0 | . | 83.3% | 108.5%
Cc1cc(Cl)c(OCCCNCc2ccccc2)c(Br)c1 | . | . | . | . | 6 | . | 37 | . | 73% | .
COC(=O)c1cc(OC)c(OC)cc1NC(=S)Nc1cccc(Cl)c1 | . | . | . | / | 7 | . | 59.5 | . | . | .
N#CCC(=O)Nc1ccc(C(=O)OCC(=O)NCCCc2ccccc2)cc1 | . | . | . | / | . | . | / | / | / | /
Cc1nn2c(Nc3ccccc3)c3c(nc2c1-c1ccccc1)CCC3 | . | . | . | . | . | . | / | / | / | /
CCn1c2ccccc2c2cc(N=C3SC(CC(=O)Nc4ccccc4OC)C(=O)N3C)ccc21 (stereo not drawn) | . | . | . | / | . | . | / | / | / | /
COc1ccc([N+](=O)[O-])cc1NC(=O)c1cccnc1 | . | . | . | / | . | . | / | / | / | /
c1ccc(-c2csc3ncnc(N4CCN(Cc5ccc6c(c5)OCO6)CC4)c23)cc1 | . | . | . | / | 6 | . | 110 | . | 113% | 116% | KCNQ1 APC inh=.
Cc1cccc(NS(=O)(=O)c2cccc(C(=O)N3CCCCCCC3)c2)c1 | / | . | / | / | / | / | / | / | / | /
CCCCC(=O)O[C@H]1CC[C@H]2[C@@H]3CCc4cc(O)ccc4[C@H]3CC[C@]12C | . | . | . | . | 6 | . | 72 | . | 63% | 100%
COc1ccc(-c2oc3c(CC=C(C)C)c(O[C@@H]4O[C@H](CO)[C@@H](O)[C@H](O)[C@H]4O)cc(O)c3c(=O)c2O[C@@H]2O[C@@H](C)[C@H](O)[C@@H](O)[C@H]2O)cc1 | . | / | . | . | . | . | / | / | / | /
Cc1ccc(NC(=O)COc2ccccc2C#N)cc1S(=O)(=O)N1CCCCCC1 | / | . | / | / | / | / | / | / | / | /
Cc1cc(C)n2nc(SCC(=O)N(Cc3ccccc3)C3CCS(=O)(=O)C3)nc2n1 (stereo not drawn) | . | . | . | . | . | . | / | / | / | /
CCCc1nn(-c2ccccc2)c2c1C(c1cccs1)C(C#N)=C(N)O2 (stereo not drawn) | . | . | . | . | 7 | . | . | . | . | .
N#Cc1ccc(NC(=O)Nc2cccc(C#N)c2)cc1 | . | . | . | . | 7 | . | 49.0 | . | . | .
CN(/N=C/c1ccc(C(C)(C)C)cc1)C1=NCCN1 | . | . | . | . | . | . | / | / | / | /
C=CCNC(=O)c1cc2c(=O)n3cc(C)ccc3nc2nc1NCC1CCCO1 (stereo not drawn) | . | / | . | . | . | . | / | / | / | /
O=C(NC1CCCC1)c1nc2c(nnn2Cc2ccccc2Cl)c(=O)[nH]1 | . | . | . | . | . | . | / | / | / | /
CC(=O)OCC1=C(C(=O)O)N2C(=O)C(NC(=O)c3ccc(F)cc3)C2SC1 (stereo not drawn) | . | . | . | . | . | . | / | / | / | /
CCOC(=O)C1=C(O)/C(=C/c2ccc(OCC(=O)O)c(OC)c2)SC1=Nc1ccc(OCC)cc1 | . | . | . | . | . | . | / | / | / | /
CC1CCN(c2nnc(-c3ccccc3)c3ccccc23)CC1 | . | . | . | . | 6 | . | 92 | . | 90% | 143% | KCNQ1 APC inh=.
CCn1cc(CCCC(=O)NCc2ccccc2OC)c2ccccc21 | . | . | . | / | . | . | / | / | / | /
Cc1cc(C)c(S(=O)(=O)NCC23C=CC(O2)C2C(=O)N(c4ccccc4)C(=O)C23)c(C)c1 (stereo not drawn) | . | . | . | . | . | . | / | / | / | /
O=C(NCc1ccc2c(c1)OCO2)c1cc2ncc(Br)cn2n1 | / | . | / | / | / | / | / | / | / | /
Cc1nc2nc(-c3cccs3)cn2nc1C | . | . | . | . | 7 | . | 104 | 0.34 | . | .
SMILES | hERG rescue | KCNK3 block | KCNK9 block | KCC2 mod | KCNQ1 inh | KCNQ1 pot | KCNQ1 inh valid | CHO KCNQ1 ctr | KCNQ2 inh | KCNQ1-KCNE1 inh | others
COc1ccc(C(C(=O)NCC2CCCO2)N(C(=O)CNC(=O)c2ccco2)c2ccc(C)c(C)c2)cc1OC (stereo not drawn) | . | . | . | / | . | . | / | / | / | /
CSc1cccc(NC(=O)Nc2ccc(Cl)cc2)c1 | . | . | . | . | 17 | . | 68.5 | . | 60.7% | 43.5%
c1ccc(Cn2ncc3c(N4CCN(C(c5ccccc5)c5ccccc5)CC4)ncnc32)cc1 | 9.4 | . | . | / | 10 | . | + | 0.38 | . | .
CC(C)c1ccc(S(=O)(=O)Nc2ccc(SC(F)F)cc2)cc1 | . | . | . | . | . | . | / | / | / | /
N#C/C(=C\c1coc2ccc(O)cc2c1=O)C(=O)Nc1nc2ccccc2s1 | . | . | . | / | 26 | . | + | 0.13 | . | .
CNc1nc2ccccc2n1N | . | . | . | . | . | . | / | / | / | /
CN(Cc1ccc(N(C)C)cc1)C(=O)c1cc2ccccc2o1 | . | . | . | / | . | . | / | / | / | /
O=C(CCc1ccc(S(=O)(=O)N2CCOCC2)cc1)Nc1ccccc1F | / | . | / | / | / | / | / | / | / | /
CN(N=Nc1ccc([N+](=O)[O-])cc1)c1ccccc1 | . | . | . | . | . | . | / | / | / | /
c1ccc(Cn2nnnc2C(c2cccnc2)N2CCN(C3CCCCC3)CC2)cc1 (stereo not drawn) | . | . | . | / | 8 | . | 39 | . | 64% | 38%
Cc1ccc(NC(=O)CSCC(=O)Nc2ccccc2N2CCCCC2)cc1 | . | . | . | / | 8 | . | 114 | . | . | 168% | KCNQ1 APC inh=+
CC1(C)Cc2ccccc2-c2nc(-c3ccccc3)oc(=O)c21 | . | . | . | / | 10 | . | 101.5 | . | 99.0% | 130.0%
O=C(NC1CCCC1)c1cc(COc2ccc3ncccc3c2)on1 | . | . | . | . | 8 | . | 91 | . | . | . | KCNQ1 APC inh=+
Cc1ccc(C2=NN(C(=O)CCC(=O)O)C(c3ccc4c(c3)OCO4)C2)cc1 (stereo not drawn) | . | . | . | / | . | . | / | / | / | /
S=C(NCCc1ccccc1)NCc1cccc(Cl)c1 | . | . | . | / | 9 | . | 62 | . | 104% | 46%
Cn1c(=O)c(N)c2c3c(c(Br)ccc31)C(=O)c1ccccc1-2 | . | . | . | . | 21 | . | + | 0.029 | . | .
Cc1cccc(NC(=O)COc2ccccc2C(=O)NC(C)c2ccccc2)c1 (stereo not drawn) | . | . | . | / | 7 | . | 130 | . | . | 190%
CC1CC(C)(C)NC(=S)N1CCCC(=O)Nc1ccc2c(c1)OCCO2 (stereo not drawn) | . | . | . | . | . | . | / | / | / | /
